In data set [1] the test system is BEL-7404 tumor cell line. The experiment in a line: Anticancer activity against human Bel7404 cells at 6.25 ug/ml after 18 hrs by MTT assay. In kind it is functional. In short, it runs like this: (§1)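 Human tumour cells (Bel-7404 liver, MCG stomach, HNE1 nasopharyngeal) exposed to compound in solution for 18 h at 37 °C under air with 5% CO2, either kept in the dark or irradiated at 650 nm, 20 J/cm². Viability read by MTT; activity reported as percent cell death.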
A general note: Formazan colour is commonly taken as a measure of viable cells.

Data set [2] in a line: Anticancer activity against human HNE1 cells at 6.25 ug/ml after 18 hrs by MTT assay. The class given is functional. In short, it runs like this: as §1
The nature of data set [3]: Anticancer activity against human MCG cells at 6.25 ug/ml after 18 hrs by MTT assay. In kind it is functional. An outline of the steps: as §1
The nature of data set [4]: Anticancer activity against human HNE1 cells by MTT assay. In kind it is functional. Particulars: read-out: ID50 (the source's name). An outline of the steps: (§2)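 MTT assay of human tumour cell lines (Bel-7404 liver, MCG stomach, HNE1 nasopharyngeal carcinoma) run in the absence of light. ID50 is taken as the concentration giving 50% cell death, in ug/ml.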
Data set [5] relates to BEL-7404 tumor cell line. The experiment in a line: Anticancer activity against human Bel7404 cells by MTT assay. In kind it is functional. Particulars: read-out: ID50 (the source's name). In short, it runs like this:
as §2

Data set [6] can be described thus: Anticancer activity against human MCG cells by MTT assay. In kind it is functional. Particulars: read-out: ID50 (the source's name). An outline of the steps: as §2
The nature of data set [7]: Partition coefficient of the compound. In kind it is ADME. Particulars: octanol/water. In short, it runs like this:
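Compound distributed between the two non-miscible solvents octanol and water. Reported as the octanol/water partition ratio.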

Data set [8] is described as follows: Anticancer activity against human MCG cells with irradiation at 6.25 ug/ml after 18 hrs by MTT assay. The class given is functional. In short, it runs like this:
(§3)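 Human tumour cells (Bel-7404, MCG, HNE1) incubated 18 h with compound at 6.25 ug/ml at 37 °C in air with 5% CO2. Cells irradiated at 650 nm, 20 J/cm²; parallel wells kept unirradiated. Cell death rate read by MTT.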

Data set [9] deals with BEL-7404 tumor cell line. The experiment in a line: Anticancer activity against human Bel7404 cells with irradiation at 6.25 ug/ml after 18 hrs by MTT assay. The class given is functional. An outline of the steps:
as §3

The nature of data set [10]: Anticancer activity against human HNE1 cells with irradiation at 6.25 ug/ml after 18 hrs by MTT assay. The class given is functional. In short, it runs like this: as §3

Converted amounts (≈) assume the structure as drawn. A value given as a limit tells only on which side of the number the result lay.

Consider `O=c1[nH]cc(F)c(=O)[nH]1` [FLUOROURACIL], for which the Activity in data set [1], in [2] and in data set [3] was 29% each time.

`O=C([C@H](O)[C@@H](O)[C@H](O[C@@H]1O[C@H](CO)[C@H](O)[C@H](O)[C@H]1O)[C@H](O)CO)N1CCNCC1` [GALACTOSYLATEDPIPERAZINE]: the IC50 in [4], in data set [5] and in [6] was over 50 µg/mL throughout.

For `O=C([C@H](O)[C@@H](O)[C@H](O[C@@H]1O[C@H](CO)[C@H](O)[C@H](O)[C@H]1O)[C@H](O)CO)N1CCN(c2ccc(-c3c4nc(c(-c5ccc(N6CCN(C(=O)[C@H](O)[C@@H](O)[C@H](O[C@@H]7O[C@H](CO)[C@H](O)[C@H](O)[C@H]7O)[C@H](O)CO)CC6)cc5)c5ccc([nH]5)c(-c5ccc(N6CCN(C(=O)[C@H](O)[C@@H](O)[C@H](O[C@@H]7O[C@H](CO)[C@H](O)[C@H](O)[C@H]7O)[C@H](O)CO)CC6)cc5)c5nc(c(-c6ccc(N7CCN(C(=O)[C@H](O)[C@@H](O)[C@H](O[C@@H]8O[C@H](CO)[C@H](O)[C@H](O)[C@H]8O)[C@H](O)CO)CC7)cc6)c6ccc3[nH]6)C=C5)C=C4)cc2)CC1`, the IC50 in [4] was 33 µg/mL (≈ 14.3 µM); in data set [5], 29 µg/mL (≈ 12.5 µM); in [6], 35 µg/mL (≈ 15.1 µM). For the same compound, the Activity in data set [1] was determined as 19%; in [2], 19%; in [3], 19%; in [8], 96%; in data set [9], 96%; in data set [10], 96%. Also, in data set [7], the Ratio was found to be 18.

Regarding `Nc1ccc(-c2c3nc(c(-c4ccc(N)cc4)c4ccc([nH]4)c(-c4ccc(N)cc4)c4nc(c(-c5ccc(N)cc5)c5ccc2[nH]5)C=C4)C=C3)cc1`, the figures for the IC50 in [4], in [5] and in data set [6] were 28 µg/mL (≈ 41.5 µM), 33 µg/mL (≈ 48.9 µM) and 24 µg/mL (≈ 35.6 µM), respectively. Also, the Ratio in data set [7] amounted to 42.
